The target of one assay is Histone deacetylase. The experiment in a line: Inhibition of HDAC in human HeLa nuclear extract using Boc-Lys-(Ac)-AMC as substrate preincubated for 15 mins followed by substrate addition measured after 60 mins by fluorescence assay. Format: protein assay.
In another assay the target is Histone deacetylase 1 (Homo sapiens, UniProt Q13547). The experiment in a line: Inhibition of full length recombinant human C-terminal FLAG/His-tagged HDAC1 expressed in baculovirus infected sf9 cells using Boc-Lys-(Ac)-AMC as substrate preincubated for 15 mins followed by substrate addition measured after 60 mins by fluorescence assay.
The next assay addresses Histone deacetylase 2 (Homo sapiens, UniProt Q92769). The experiment in a line: Inhibition of full length recombinant human C-terminal His-tagged HDAC2 expressed in baculovirus infected sf9 cells using Boc-Lys-(Ac)-AMC as substrate preincubated for 15 mins followed by substrate addition measured after 60 mins by fluorescence assay.
Assay [1] has as its target Histone deacetylase 3/Nuclear receptor corepressor 2 (HDAC3/NCoR2) (Homo sapiens, UniProt O15379). Kind of assay: Inhibition of full length recombinant human C-terminal His-tagged HDAC3/N-terminal GST-tagged NCOR2 (395 to 489 residues) expressed in baculovirus infected sf9 cells using Boc-Lys-(Ac)-AMC as substrate preincubated for 15 mins followed by substrate addition measured after 60 mins by fluorescence assay.

Assay [2] addresses T1, Protein deacetylase HDAC6 (Homo sapiens, UniProt Q9UBN7).
T1 sequence (Q9UBN7 whole entry): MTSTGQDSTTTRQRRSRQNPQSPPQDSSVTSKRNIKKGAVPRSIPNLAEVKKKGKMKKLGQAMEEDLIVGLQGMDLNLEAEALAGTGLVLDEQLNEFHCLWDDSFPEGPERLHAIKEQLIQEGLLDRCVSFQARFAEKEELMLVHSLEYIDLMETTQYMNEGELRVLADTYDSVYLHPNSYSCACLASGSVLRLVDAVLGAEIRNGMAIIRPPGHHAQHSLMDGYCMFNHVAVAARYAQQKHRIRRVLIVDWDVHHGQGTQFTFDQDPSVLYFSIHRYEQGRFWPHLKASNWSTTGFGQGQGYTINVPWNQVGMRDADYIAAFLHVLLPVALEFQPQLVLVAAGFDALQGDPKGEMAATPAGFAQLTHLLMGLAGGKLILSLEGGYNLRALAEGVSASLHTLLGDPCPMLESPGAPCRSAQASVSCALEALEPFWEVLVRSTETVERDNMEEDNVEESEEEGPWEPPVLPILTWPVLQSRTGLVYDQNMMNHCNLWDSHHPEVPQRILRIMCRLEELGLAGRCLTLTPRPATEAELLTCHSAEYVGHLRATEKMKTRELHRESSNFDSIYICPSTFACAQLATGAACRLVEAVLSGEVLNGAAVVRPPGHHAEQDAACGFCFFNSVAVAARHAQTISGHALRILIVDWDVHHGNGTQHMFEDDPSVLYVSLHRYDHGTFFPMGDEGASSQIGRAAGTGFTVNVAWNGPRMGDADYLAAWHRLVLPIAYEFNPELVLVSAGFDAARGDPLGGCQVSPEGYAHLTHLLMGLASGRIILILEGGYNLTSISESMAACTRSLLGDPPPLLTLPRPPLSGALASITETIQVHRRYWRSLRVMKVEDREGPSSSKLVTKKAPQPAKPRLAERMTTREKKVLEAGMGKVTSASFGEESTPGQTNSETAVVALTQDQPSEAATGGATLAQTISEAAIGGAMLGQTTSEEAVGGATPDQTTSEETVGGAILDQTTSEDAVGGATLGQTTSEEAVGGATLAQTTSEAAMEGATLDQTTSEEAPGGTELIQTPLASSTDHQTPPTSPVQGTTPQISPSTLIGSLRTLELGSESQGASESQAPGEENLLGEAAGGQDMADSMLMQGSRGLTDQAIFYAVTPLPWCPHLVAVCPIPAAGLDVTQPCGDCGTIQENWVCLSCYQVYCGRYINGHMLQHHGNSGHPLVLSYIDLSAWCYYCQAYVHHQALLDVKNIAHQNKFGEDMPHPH
The experiment in a line: Inhibition of full length recombinant human N-terminal GST-tagged HDAC6 expressed in baculovirus infected sf9 cells using Boc-Lys-(Ac)-AMC as substrate preincubated for 15 mins followed by substrate addition measured after 60 mins by fluorescence assay.

In a further assay the target is T2, Histone deacetylase 8 (Homo sapiens, UniProt Q9BY41).
T2 sequence (Q9BY41 whole entry): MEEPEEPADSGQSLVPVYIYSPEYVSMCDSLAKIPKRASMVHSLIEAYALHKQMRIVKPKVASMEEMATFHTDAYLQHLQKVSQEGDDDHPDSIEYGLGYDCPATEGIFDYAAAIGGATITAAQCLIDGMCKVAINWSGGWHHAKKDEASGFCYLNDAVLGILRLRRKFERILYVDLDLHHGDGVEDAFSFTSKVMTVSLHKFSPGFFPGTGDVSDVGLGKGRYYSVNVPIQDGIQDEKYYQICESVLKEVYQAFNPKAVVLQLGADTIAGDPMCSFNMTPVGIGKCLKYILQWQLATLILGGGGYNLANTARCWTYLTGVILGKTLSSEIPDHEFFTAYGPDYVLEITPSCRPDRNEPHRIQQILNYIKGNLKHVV
The experiment in a line: Inhibition of full length recombinant human C-terminal His-tagged HDAC8 expressed in baculovirus infected sf9 cells using Boc-Lys-(TFA)-AMC as substrate preincubated for 15 mins followed by substrate addition measured after 60 mins by fluorescence assay.

Another assay concerns A549. Kind of assay: Antiproliferative activity against human A549 cells after 96 hrs by MTT assay. Format: functional. Conditions: Homo sapiens, A549, 96 h. In outline: (§1)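 Cells from Shanghai Cell Bank; A549 grown in high-glucose DMEM and HepG2 in MEM, both with 10% FBS plus penicillin/streptomycin, at 37°C in 5% CO₂. Seeded at 1.5-3.5×10⁴ cells/well for 24 h, then given graded compound concentrations for 96 h. MTT solution (2 mg/mL) added for 4 h, formazan dissolved in DMSO, A570 read. Growth expressed as treated/untreated cell number ratio.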
(In general: Tetrazolium dyes change colour on reduction, which living cells bring about.)

Assay [3] deals with HepG2. Kind of assay: Antiproliferative activity against human HepG2 cells after 96 hrs by MTT assay. In kind it is functional. The settings on record: Homo sapiens, HepG2, 96 h. In short, it runs like this:
as §1

The test system of assay [4] is HepG2. Kind of assay: Potency index, ratio of vorinostat GI50 to compound GI50 for human HepG2 cells. Format: functional.

Here are results for 7 molecules from ChEMBL document CHEMBL4219109, “Design, synthesis and biological evaluation of novel hydroxamic acid based histone deacetylase 6 selective inhibitors bearing phenylpyrazol scaffold as surface recognition motif” (Bioorg Med Chem, 2018).

SMILES strings stand for the structures.

Chain of Histone deacetylase 1 (Q13547 whole entry): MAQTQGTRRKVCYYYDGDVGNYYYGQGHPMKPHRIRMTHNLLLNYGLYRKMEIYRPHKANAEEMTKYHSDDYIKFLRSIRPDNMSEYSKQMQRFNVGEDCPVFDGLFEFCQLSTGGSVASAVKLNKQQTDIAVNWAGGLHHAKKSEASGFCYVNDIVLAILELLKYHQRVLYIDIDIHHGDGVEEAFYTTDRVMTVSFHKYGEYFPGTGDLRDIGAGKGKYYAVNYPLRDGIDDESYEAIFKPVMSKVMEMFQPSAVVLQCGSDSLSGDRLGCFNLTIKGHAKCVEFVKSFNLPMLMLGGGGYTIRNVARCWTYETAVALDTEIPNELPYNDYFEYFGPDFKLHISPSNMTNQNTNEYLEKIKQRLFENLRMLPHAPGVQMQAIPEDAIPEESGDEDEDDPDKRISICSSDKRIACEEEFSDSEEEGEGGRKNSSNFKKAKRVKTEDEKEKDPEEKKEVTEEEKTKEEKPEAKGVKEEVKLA
Chain of Histone deacetylase 2 (Q92769 whole entry, the tested form may be a part): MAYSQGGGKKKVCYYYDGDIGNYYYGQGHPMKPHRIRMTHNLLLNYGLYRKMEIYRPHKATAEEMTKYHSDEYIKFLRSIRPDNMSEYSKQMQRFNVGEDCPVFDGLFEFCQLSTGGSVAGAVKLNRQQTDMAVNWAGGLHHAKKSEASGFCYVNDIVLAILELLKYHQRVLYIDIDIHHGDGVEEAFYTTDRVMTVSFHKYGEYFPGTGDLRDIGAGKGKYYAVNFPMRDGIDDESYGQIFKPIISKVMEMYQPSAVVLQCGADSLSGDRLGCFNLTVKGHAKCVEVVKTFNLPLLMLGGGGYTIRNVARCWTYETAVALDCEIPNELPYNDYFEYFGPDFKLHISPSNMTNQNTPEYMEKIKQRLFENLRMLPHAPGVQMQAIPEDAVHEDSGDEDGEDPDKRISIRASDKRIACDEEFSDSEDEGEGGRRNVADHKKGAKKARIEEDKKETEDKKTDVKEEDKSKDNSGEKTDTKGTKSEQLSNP
Chain of Histone deacetylase 3/Nuclear receptor corepressor 2 (HDAC3/NCoR2) (O15379 whole entry, the tested form may be a part): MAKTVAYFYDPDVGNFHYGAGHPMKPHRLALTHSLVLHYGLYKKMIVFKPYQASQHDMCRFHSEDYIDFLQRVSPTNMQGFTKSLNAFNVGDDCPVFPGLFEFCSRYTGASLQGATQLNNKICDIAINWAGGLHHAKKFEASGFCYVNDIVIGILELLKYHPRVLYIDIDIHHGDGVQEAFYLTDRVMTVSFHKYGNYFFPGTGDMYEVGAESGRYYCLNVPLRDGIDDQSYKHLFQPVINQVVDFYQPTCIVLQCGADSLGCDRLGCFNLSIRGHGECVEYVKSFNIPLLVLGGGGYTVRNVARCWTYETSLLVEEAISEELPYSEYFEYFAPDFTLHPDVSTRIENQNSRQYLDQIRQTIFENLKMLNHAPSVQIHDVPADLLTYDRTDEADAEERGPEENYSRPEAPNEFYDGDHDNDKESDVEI
Chain of Histone deacetylase 3/Nuclear receptor corepressor 2 (HDAC3/NCoR2) (Q9Y618 whole entry, further chain, the tested form may be a part): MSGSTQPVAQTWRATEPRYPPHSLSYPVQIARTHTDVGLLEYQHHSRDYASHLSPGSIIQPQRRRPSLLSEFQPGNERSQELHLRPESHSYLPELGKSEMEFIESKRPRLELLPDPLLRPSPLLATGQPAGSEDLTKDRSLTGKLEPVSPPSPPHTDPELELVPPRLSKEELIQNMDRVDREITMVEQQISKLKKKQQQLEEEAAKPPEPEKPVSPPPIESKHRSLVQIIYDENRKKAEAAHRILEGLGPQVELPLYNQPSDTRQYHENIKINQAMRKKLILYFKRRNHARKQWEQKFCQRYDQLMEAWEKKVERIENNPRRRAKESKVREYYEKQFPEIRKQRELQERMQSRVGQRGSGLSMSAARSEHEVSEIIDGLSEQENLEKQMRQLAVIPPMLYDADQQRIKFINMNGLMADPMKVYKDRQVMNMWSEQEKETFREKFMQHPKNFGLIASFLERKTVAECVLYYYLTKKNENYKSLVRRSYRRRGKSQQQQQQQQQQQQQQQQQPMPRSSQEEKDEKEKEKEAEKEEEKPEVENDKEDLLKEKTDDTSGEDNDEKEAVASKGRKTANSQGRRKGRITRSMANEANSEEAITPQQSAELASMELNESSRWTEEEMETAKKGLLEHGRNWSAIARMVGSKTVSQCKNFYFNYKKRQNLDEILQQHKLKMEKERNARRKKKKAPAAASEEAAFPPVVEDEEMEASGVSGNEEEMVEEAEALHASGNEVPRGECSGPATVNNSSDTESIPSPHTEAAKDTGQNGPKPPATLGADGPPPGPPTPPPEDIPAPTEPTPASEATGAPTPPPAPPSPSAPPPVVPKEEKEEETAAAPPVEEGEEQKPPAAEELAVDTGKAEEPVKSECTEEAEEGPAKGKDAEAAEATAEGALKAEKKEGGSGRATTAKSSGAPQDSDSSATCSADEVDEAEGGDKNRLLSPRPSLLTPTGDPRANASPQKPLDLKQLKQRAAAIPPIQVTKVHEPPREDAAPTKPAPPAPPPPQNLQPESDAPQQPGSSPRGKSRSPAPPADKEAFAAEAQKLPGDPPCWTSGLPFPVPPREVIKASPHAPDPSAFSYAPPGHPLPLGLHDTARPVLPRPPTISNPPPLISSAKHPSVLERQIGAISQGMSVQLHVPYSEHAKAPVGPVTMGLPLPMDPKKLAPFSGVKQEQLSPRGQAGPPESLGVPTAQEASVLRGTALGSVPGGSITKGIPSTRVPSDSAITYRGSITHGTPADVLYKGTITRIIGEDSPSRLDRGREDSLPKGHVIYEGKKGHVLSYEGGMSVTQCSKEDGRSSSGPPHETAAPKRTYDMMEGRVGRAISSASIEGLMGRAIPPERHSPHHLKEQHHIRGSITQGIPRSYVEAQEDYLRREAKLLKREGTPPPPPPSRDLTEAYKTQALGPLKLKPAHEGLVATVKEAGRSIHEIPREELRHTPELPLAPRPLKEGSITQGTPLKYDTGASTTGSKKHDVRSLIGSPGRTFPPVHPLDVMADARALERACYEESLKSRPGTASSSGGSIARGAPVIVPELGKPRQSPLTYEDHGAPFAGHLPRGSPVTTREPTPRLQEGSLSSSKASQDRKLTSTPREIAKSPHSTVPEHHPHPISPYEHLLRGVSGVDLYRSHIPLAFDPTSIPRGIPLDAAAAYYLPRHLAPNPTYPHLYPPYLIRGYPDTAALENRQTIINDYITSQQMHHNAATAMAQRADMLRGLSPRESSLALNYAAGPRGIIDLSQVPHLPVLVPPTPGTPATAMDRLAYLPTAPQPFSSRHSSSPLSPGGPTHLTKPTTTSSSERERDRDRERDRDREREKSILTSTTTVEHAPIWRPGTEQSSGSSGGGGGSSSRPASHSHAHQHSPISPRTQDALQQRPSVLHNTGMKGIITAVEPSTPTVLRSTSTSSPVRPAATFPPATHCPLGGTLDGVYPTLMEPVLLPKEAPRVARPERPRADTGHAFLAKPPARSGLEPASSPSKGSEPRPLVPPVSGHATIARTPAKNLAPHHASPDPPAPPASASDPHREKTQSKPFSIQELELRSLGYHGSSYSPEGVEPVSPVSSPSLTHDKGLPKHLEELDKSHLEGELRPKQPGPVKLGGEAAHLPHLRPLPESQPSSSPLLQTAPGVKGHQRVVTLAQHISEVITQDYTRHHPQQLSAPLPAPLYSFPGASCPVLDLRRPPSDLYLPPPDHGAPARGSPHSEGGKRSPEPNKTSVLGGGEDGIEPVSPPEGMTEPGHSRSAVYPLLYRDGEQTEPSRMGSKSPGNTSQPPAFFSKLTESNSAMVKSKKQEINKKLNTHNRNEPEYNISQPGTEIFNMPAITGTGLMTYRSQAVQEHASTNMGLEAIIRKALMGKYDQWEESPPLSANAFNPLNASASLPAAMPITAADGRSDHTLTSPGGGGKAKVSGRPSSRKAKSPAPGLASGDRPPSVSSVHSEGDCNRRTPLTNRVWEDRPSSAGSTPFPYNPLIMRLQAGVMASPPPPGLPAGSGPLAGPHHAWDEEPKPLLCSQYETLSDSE

As a reminder, the IC50 is the midpoint of a concentration-inhibition curve. As usually defined, the GI50 is the concentration at which growth is held to half of that of the control. Read a high GI50 as lower sensitivity of the cells. For `Cc1cc(-c2ccc(F)cc2)n(Cc2ccc(C(=O)NO)cc2)n1`, the half-maximal inhibitory concentration (IC50) against Histone deacetylase is 1.439 µM; on Histone deacetylase 1, 2020 nM; on Histone deacetylase 2, 1970 nM; in assay [1], 1200 nM; in assay [2], 20 nM; on Histone deacetylase 8, over 5 µM. For the same molecule, the GI50 turned out to be 33 µM in the assay with A549 and 3.63 µM with HepG2 [3]. Further, the RatioGI50 in the assay on HepG2 [4] was 6.

On to `Cc1ccc(-c2cc(C(F)(F)F)n(CCc3ccc(C(=O)NO)cc3)n2)cc1`, for which the IC50 was 0.121 µM against Histone deacetylase; 352 nM at Histone deacetylase 1; 549 nM at Histone deacetylase 2; 80 nM in assay [1]; 78 nM in [2]; over 5 µM at Histone deacetylase 8. Moreover, the GI50 in the assay on A549 is over 100 µM; with HepG2 [3], 27.6 µM.

Take `Cc1ccc(-c2cc(C)n(Cc3ccc(C(=O)NO)cc3)n2)cc1`: the IC50 was 0.013 µM against Histone deacetylase; 133 nM at Histone deacetylase 1; 41 nM on Histone deacetylase 2; 26 nM in [1]; 7 nM in assay [2]; over 5 µM at Histone deacetylase 8. For the same molecule, the GI50 in the assay on A549 is 11.2 µM; in the assay on HepG2 [3], 21.2 µM.

Consider `Cc1cc(-c2ccc(F)cc2)nn1Cc1ccc(C(=O)NO)cc1`, for which the IC50 is 0.04 µM against Histone deacetylase; 480 nM at Histone deacetylase 1; 114 nM at Histone deacetylase 2; 69 nM in assay [1]; 8 nM in assay [2]; over 5 µM on Histone deacetylase 8. For the same molecule, the GI50 turned out to be 11.4 µM with A549 and 30 µM in the assay on HepG2 [3].

As for `Cc1ccc(-c2cc(C(F)(F)F)nn2Cc2ccc(C(=O)NO)cc2)cc1`, the IC50 against Histone deacetylase was 0.231 µM; on Histone deacetylase 1 it was 925 nM; on Histone deacetylase 2, 1220 nM; in assay [1] it was 128 nM; in assay [2] it was 27 nM; at Histone deacetylase 8, over 5 µM. Also, the GI50 is 10.6 µM in the assay with A549 and 7.5 µM in the assay on HepG2 [3].

Take `O=C(CCNC(=O)c1cc(-c2ccc(F)cc2)[nH]n1)NO`: the half-inhibitory concentration (IC50) is over 5 µM at Histone deacetylase; over 5000 nM at Histone deacetylase 1; over 5000 nM at Histone deacetylase 2; over 5000 nM in assay [1]; over 5000 nM in [2]; over 5 µM on Histone deacetylase 8. Also, the GI50 worked out at 46.9 µM in the assay with A549 and 76 µM in the assay on HepG2 [3].

As for `CCCc1cc(-c2ccc(F)cc2)nn1Cc1ccc(C(=O)NO)cc1`, the 50% inhibitory concentration (IC50) is 0.476 µM at Histone deacetylase; 541 nM on Histone deacetylase 1; 362 nM at Histone deacetylase 2; 290 nM in [1]; 107 nM in assay [2]; over 5 µM at Histone deacetylase 8. In addition, the results for the GI50 in the assay on A549 and in the assay with HepG2 [3] were 15.2 µM and 16.8 µM, respectively.
